From ChEMBL document CHEMBL4229560, “Increasing C-Terminal Hydrophobicity Improves the Cell Permeability and Antiproliferative Activity of PACE4 Inhibitors against Prostate Cancer Cell Lines” (J Med Chem, 2018)
Where a SMILES comes first, the peptide text is derived from it. [ ]: non-standard residue; d: D form. The star is where a group is joined. Phe(4-guanidino) = N=C(N)Nc1ccc(C[C@H](N)C(=O)O)cc1; Phe(4-NH2) = Nc1ccc(C[C@H](N)C(=O)O)cc1; Tryptamide = c1ccc2c(CCN*)c[nH]c2c1; βAla = NCCC(=O)O

Columns and labels:
[1] = target: T1, Proprotein convertase subtilisin/kexin type 6 (Homo sapiens, UniProt P29122); assay: Inhibition of recombinant human PACE4 expressed in S2 insect cells using pyroGlu-Arg-Thr-Lys-Arg-AMC peptide as substrate after 1 hr by spectrofluorometry
T1 sequence (P29122 whole entry): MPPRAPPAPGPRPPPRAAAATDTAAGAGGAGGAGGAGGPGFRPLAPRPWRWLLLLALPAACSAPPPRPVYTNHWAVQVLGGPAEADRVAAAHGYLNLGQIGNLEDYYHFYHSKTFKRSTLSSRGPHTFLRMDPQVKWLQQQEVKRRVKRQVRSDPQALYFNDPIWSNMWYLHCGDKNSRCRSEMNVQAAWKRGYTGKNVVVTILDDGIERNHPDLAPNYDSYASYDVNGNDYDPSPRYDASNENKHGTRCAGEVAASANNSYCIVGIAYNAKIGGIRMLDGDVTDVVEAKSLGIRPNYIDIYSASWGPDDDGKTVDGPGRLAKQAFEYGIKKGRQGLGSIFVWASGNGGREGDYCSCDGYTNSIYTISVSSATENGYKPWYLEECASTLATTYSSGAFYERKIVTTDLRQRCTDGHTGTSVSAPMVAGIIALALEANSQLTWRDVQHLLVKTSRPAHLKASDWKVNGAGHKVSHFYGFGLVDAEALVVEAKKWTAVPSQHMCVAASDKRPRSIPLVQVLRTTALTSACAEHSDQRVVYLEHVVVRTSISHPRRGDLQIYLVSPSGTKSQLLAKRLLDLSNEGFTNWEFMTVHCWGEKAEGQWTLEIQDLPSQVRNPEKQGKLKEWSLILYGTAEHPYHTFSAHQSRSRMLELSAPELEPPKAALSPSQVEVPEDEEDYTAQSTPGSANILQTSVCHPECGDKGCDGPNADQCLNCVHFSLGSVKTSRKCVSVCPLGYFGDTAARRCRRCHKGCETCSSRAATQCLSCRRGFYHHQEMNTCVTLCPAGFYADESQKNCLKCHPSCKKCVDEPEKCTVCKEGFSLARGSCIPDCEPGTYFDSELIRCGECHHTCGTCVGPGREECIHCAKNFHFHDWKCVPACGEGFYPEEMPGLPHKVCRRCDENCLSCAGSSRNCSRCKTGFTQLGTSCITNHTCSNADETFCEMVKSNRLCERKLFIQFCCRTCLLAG
Outline: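 Human recombinant PACE4 made in S2 insect cells and purified. Assay buffer 20 mM Bis-Tris pH 6.5, 1 mM CaCl2, 1.8 g/L BSA. Substrate 100 µM per well, inhibitors 0–10 µM, 2 units enzyme. Fluorescence (ex 370/em 460 nm) followed in real time for 1 h. Ki from IC50 by Cheng–Prusoff; duplicate or triplicate.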

[2] = Half life in human plasma by ion chromatogram-based analysis; type: ADME, cell-free
Outline: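 Peptide at 50 µM was incubated at 37 °C in human serum from male AB plasma. At each time point, plasma was precipitated with MeOH containing Fmoc-Leu-OH internal standard, centrifuged and filtered. Samples were analysed by UPLC-MS. The peptide/standard ratio of total ion chromatogram peak area was expressed relative to 0 h.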

LNCaP [3] = assay: Antiproliferative activity against human LNCAP cells after 72 hrs by MTT assay; type: functional, cell-based
Outline: (§1)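 MTT assay run 72 h. Seeding was ~1500 cells/well for DU145 and ~2500 cells/well for LNCaP, in RPMI 1640 with 5% FBS (DU145) or 10% FBS (LNCaP). Medium was changed after 24 h, then inhibitor added at 1–300 µM or 1–150 µM. MTT was added at 1 g/L final for 4 h and formazan dissolved in 2-propanol/HCl. Readings were relative to vehicle (water, 0.1% DMSO). IC50 was from at least two independent experiments.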

DU-145 [4] = assay: Cytotoxicity against human DU145 cells assessed as effect on live cells >10 uM after 1.5 hrs by propidium iodide-staining based FACS analysis; type: cell-based; settings: du-145, 1.5 h
Outline: (§2)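 DU145 cells (200 000 per well) exposed to peptides in serum-free medium for 1.5 h at 1, 10, 50 and 100 µM, or 1, 10, 15, 20, 30, 50, 100 µM for the dose-response set. Cells trypsinized, washed, resuspended in PBS, PI added (final 10 µg/mL), fluorescence read by flow cytometry; IC50(PI) from the dose-response curve; at least two independent experiments.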

Homo sapiens = species: Homo sapiens; assay: Selectivity ratio of Ki for recombinant human furin to Ki for recombinant human PACE4
Outline: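 Ki values came from human recombinant enzymes expressed in S2 insect cells. Furin was assayed in 100 mM HEPES pH 7.5, 1 mM CaCl2, 1 mM β-mercaptoethanol and 1.8 g/L BSA. PACE4 was assayed in 20 mM Bis-Tris pH 6.5, 1 mM CaCl2 and 1.8 g/L BSA. Substrate was pERTKR-AMC at 100 µM, with inhibitor at 0–10 µM. Fluorescence (ex 370/em 460 nm) was read for 1 h, and Ki derived by Cheng-Prusoff.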

DU-145 [5] = assay: Antiproliferative activity against human DU145 cells after 72 hrs by MTT assay; type: functional, cell-based; settings: DU-145, 72 h; outline: as §1
Furin = Furin (Homo sapiens, UniProt P09958); assay: Inhibition of recombinant human furin expressed in S2 insect cells using pyroGlu-Arg-Thr-Lys-Arg-AMC peptide as substrate after 1 hr by spectrofluorometry
Outline: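 Furin was human recombinant from S2 insect cells, purified. Buffer 100 mM HEPES pH 7.5, 1 mM CaCl2, 1 mM β-mercaptoethanol, 1.8 g/L BSA. Substrate 100 µM per well, inhibitors 0–10 µM, 2 units enzyme. Real-time fluorescence (ex 370/em 460 nm) over 1 h. Ki by Cheng–Prusoff; duplicate or triplicate.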

[6] = Drug uptake in human DU145 cells at 1 uM after 1 hr using FITC labelled compound by flow cytometric analysis relative to FITC-[betaAla]-LLLLRVKR-NH2 peptide; type: ADME, cell-based; settings: du-145, 1 h
Outline: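 DU145 cells were plated at 200000 per dish and grown 48 h at 37 °C. They were exposed to 1 µM N-terminally FITC-labelled peptide for 1 h at 37 °C, then trypsinized, washed and resuspended in PBS. PI at 10 µg/mL was added to gate out dead cells. Parallel tubes were quenched with 0.04% trypan blue to remove membrane-bound signal. Flow cytometry counted at least 10000 events.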

DU-145 [7] = assay: Antiproliferative activity against human DU145 cells up to 300 uM after 72 hrs by MTT assay relative to control; type: functional; outline: as §1
LNCaP [8] = assay: Antiproliferative activity against human LNCAP cells up to 300 uM after 72 hrs by MTT assay relative to control; type: functional; outline: as §1
DU-145 [9] = assay: Cytotoxicity against human DU145 cells assessed as effect on live cells up to 100 uM after 1.5 hrs by propidium iodide-staining based FACS analysis; type: cell-based; settings: du-145, 1.5 h; outline: as §2

Furin, sequence (P09958 whole entry): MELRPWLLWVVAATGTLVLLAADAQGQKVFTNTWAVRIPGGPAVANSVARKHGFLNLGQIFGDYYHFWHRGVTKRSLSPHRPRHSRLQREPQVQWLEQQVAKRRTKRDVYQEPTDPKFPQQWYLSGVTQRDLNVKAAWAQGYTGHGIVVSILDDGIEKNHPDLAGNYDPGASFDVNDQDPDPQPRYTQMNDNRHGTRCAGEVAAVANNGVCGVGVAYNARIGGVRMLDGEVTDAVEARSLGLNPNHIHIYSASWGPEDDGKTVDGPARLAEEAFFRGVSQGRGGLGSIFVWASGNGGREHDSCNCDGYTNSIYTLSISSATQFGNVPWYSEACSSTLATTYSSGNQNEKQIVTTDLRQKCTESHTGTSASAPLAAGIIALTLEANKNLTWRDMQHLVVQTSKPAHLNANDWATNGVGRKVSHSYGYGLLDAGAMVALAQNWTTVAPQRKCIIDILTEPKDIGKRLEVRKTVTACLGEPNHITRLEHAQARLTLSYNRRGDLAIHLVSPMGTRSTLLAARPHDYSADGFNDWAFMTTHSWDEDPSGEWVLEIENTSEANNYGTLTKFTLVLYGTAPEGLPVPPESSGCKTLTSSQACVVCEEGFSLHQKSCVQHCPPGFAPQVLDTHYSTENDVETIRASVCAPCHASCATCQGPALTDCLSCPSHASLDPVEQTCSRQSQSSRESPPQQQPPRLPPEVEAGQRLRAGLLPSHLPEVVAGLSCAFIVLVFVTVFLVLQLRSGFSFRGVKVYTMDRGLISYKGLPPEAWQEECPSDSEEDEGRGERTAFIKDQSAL

Molecule | Ki [1] | Ratio Ki (Homo sapiens) | IC50 (DU-145 [5]) | Ki (Furin) | also measured
CC(=O)N[C@H](CC(C)C)C(=O)N[C@@H](CC(C)C)C(=O)N[C@@H](CC(C)C)C(=O)N[C@@H](CC(C)C)C(=O)N[C@@H](CCCNC(=N)N)C(=O)N[C@H](C(=O)N[C@@H](CCCCN)C(=O)N[C@@H](CCCNC(=N)N)C(=O)NCCc1c[nH]c2ccccc12)C(C)C | 0.07 µM | 4 | 14 µM | 0.28 µM | half-life [2]: 48 min; IC50 (LNCaP [3]): 18 µM; Activity (DU-145 [4]): Toxic
CC(=O)N[C@H](CC(C)C)C(=O)N[C@@H](CC(C)C)C(=O)N[C@@H](CC(C)C)C(=O)N[C@@H](CC(C)C)C(=O)N[C@@H](CCCNC(=N)N)C(=O)N[C@H](C(=O)N[C@@H](CCCCN)C(=O)N[C@@H](CCCNC(=N)N)C(=O)NCCc1ccc(C(=N)N)cc1)C(C)C | 0.068 µM | 10 | 41 µM | 0.7 µM | IC50 (LNCaP [3]): 67 µM
CC(=O)N[C@@H](CC(C)C)C(=O)N[C@@H](CC(C)C)C(=O)N[C@@H](CC(C)C)C(=O)N[C@@H](CC(C)C)C(=O)N[C@@H](CCCNC(=N)N)C(=O)N[C@H](C(=O)N[C@@H](CCCCN)C(=O)N[C@@H](CCCNC(=N)N)C(=O)N[C@@H](Cc1ccc(N)cc1)C(N)=O)C(C)C (Ac-LLLLRVKR[Phe(4-NH2)]-NH2) | 0.032 µM | 4 | 139 µM | 0.13 µM | IC50 (LNCaP [3]): 170 µM
CC(=O)N[C@@H](CC(C)C)C(=O)N[C@@H](CC(C)C)C(=O)N[C@@H](CC(C)C)C(=O)N[C@@H](CC(C)C)C(=O)N[C@@H](CCCNC(=N)N)C(=O)N[C@H](C(=O)N[C@@H](CCCCN)C(=O)N[C@@H](CCCNC(=N)N)C(=O)N[C@@H](Cc1ccc(NC(=N)N)cc1)C(N)=O)C(C)C (Ac-LLLLRVKR[Phe(4-guanidino)]-NH2) | 0.011 µM | 13 | 83 µM | 0.14 µM | IC50 (LNCaP [3]): 92 µM
CC(C)C[C@H](NC(=O)CCN)C(=O)N[C@@H](CC(C)C)C(=O)N[C@@H](CC(C)C)C(=O)N[C@@H](CC(C)C)C(=O)N[C@@H](CCCNC(=N)N)C(=O)N[C@H](C(=O)N[C@@H](CCCCN)C(=O)N[C@@H](CCCNC(=N)N)C(=O)NCCc1c[nH]c2ccccc12)C(C)C (H-[βAla]LLLLRVKR-Tryptamide) | – | – | – | – | fold change (FC) [6]: 3.5
CC(C)C[C@H](NC(=O)CCN)C(=O)N[C@@H](CC(C)C)C(=O)N[C@@H](CC(C)C)C(=O)N[C@@H](CC(C)C)C(=O)N[C@@H](CCCNC(=N)N)C(=O)N[C@H](C(=O)N[C@@H](CCCCN)C(=O)N[C@@H](CCCNC(=N)N)C(=O)N[C@@H](CCCCN)C(N)=O)C(C)C (H-[βAla]LLLLRVKRK-NH2) | – | – | – | – | Drug uptake [6]: Active
CC(C)C[C@H](NC(=O)CCN)C(=O)N[C@@H](CC(C)C)C(=O)N[C@@H](CC(C)C)C(=O)N[C@@H](CC(C)C)C(=O)N[C@@H](CCCNC(=N)N)C(=O)N[C@H](C(=O)N[C@@H](CCCCN)C(=O)N[C@@H](CCCNC(=N)N)C(=O)N[C@@H](CCCNC(=N)N)C(N)=O)C(C)C (H-[βAla]LLLLRVKRR-NH2) | – | – | – | – | Drug uptake [6]: Active
CC(C)C[C@H](NC(=O)CCN)C(=O)N[C@@H](CC(C)C)C(=O)N[C@@H](CC(C)C)C(=O)N[C@@H](CC(C)C)C(=O)N[C@@H](CCCNC(=N)N)C(=O)N[C@H](C(=O)N[C@@H](CCCCN)C(=O)N[C@@H](CCCNC(=N)N)C(=O)N[C@@H](Cc1c[nH]c2ccccc12)C(N)=O)C(C)C (H-[βAla]LLLLRVKRW-NH2) | – | – | – | – | fold change (FC) [6]: 2
Ac-LLLLRVKR-NH2 | – | 20 | – | – | –
Ac-LLLLRVKRA-NH2 | 0.037 µM | 6 | 160 µM | 0.21 µM | –
Ac-LLLLRVKRD-NH2 | 0.03 µM | 2 | 230 µM | 0.074 µM | –
Ac-LLLLRVKRE-NH2 | 0.058 µM | 4 | – | 0.26 µM | Activity (DU-145 [7]): <50%
Ac-LLLLRVKRF-NH2 | 0.02 µM | 4 | 70 µM | 0.074 µM | IC50 (LNCaP [3]): 170 µM
Ac-LLLLRVKRG-NH2 | 0.044 µM | 11 | – | 0.5 µM | Activity (DU-145 [7]): <50%
Ac-LLLLRVKRH-NH2 | 0.033 µM | 4 | – | 0.14 µM | Activity (DU-145 [7]): <50%
Ac-LLLLRVKRI-NH2 | 0.064 µM | 5 | 72 µM | 0.29 µM | Activity (LNCaP [8]): <50%
Ac-LLLLRVKRK-NH2 | 0.15 µM | 17 | 130 µM | 2.6 µM | Activity (DU-145 [9]): Non-Toxic
Ac-LLLLRVKRL-NH2 | 0.17 µM | 6 | 90 µM | 0.99 µM | –
Ac-LLLLRVKRM-NH2 | 0.032 µM | 5 | 130 µM | 0.17 µM | –
Ac-LLLLRVKRN-NH2 | 0.028 µM | 5 | – | 0.13 µM | Activity (DU-145 [7]): <50%
Ac-LLLLRVKRP-NH2 | 0.25 µM | 4 | 210 µM | 0.99 µM | –
Ac-LLLLRVKRQ-NH2 | 0.043 µM | 5 | 210 µM | 0.19 µM | –
Ac-LLLLRVKRR-NH2 | 0.16 µM | 16 | 71 µM | 2.5 µM | Activity (LNCaP [8]): <50%; Activity (DU-145 [9]): Non-Toxic
Ac-LLLLRVKRS-NH2 | 0.064 µM | 5 | 240 µM | 0.33 µM | –
Ac-LLLLRVKRT-NH2 | 0.022 µM | 5 | 170 µM | 0.1 µM | –
Ac-LLLLRVKRV-NH2 | 0.038 µM | 5 | 170 µM | 0.2 µM | –
Ac-LLLLRVKRW-NH2 | 0.029 µM | 4 | 25 µM | 0.11 µM | IC50 (LNCaP [3]): 31 µM; Activity (DU-145 [4]): Toxic
Ac-LLLLRVKRY-NH2 | 0.029 µM | 2 | 100 µM | 0.064 µM | –
